Measured values taken from ChEMBL document CHEMBL1126594, “Studies directed toward the design of orally active renin inhibitors. 1. Some factors influencing the absorption of small peptides” (J Med Chem, 1993).

Target: T1, Renin (Homo sapiens, UniProt P00797)
T1 sequence (P00797 whole entry): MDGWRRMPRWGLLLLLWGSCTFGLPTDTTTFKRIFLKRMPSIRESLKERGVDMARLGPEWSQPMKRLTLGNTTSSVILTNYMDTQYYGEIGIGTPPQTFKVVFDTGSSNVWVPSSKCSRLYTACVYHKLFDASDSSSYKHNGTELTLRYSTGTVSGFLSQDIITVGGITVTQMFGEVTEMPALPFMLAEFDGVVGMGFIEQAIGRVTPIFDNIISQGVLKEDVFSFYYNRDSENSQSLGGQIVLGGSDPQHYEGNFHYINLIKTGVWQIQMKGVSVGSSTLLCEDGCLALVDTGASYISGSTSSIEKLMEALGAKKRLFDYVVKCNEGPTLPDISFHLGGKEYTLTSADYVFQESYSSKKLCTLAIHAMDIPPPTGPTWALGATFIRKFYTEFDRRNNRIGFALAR
Experiment: Inhibition of human plasma renin at pH 7.4
Format: cell-free
Conditions: not given
In short: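 Human plasma renin, pH 7.4; IC50 determined by the previously described method.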

| SMILES | IC50 [nM] |
| --- | --- |
| COc1ccc(C[C@H](NC(=O)CC(C)(C)N)C(=O)N[C@@H](Cc2cscn2)C(=O)N[C@@H](CC2CCCCC2)[C@@H](O)[C@@H](O)CC(C)C)cc1 | 33 |
| CC(C)C[C@H](O)[C@H](O)[C@H](CC1CCCCC1)NC(=O)[C@H](CN(C)C)NC(=O)[C@@H](CC(=O)N1CCOCC1)Cc1ccccc1 | 210 |
| CON(C)C[C@H](NC(=O)[C@@H](CC(=O)N1CCOCC1)Cc1ccccc1)C(=O)N[C@@H](CC1CCCCC1)[C@@H](O)[C@@H](O)CC(C)C | 88 |
| CC(C)C[C@H](O)[C@H](O)[C@H](CC1CCCCC1)NC(=O)[C@H](Cc1c[nH]cn1)NC(=O)[C@@H](CC(=O)N1CCN(C)CC1)Cc1ccccc1 | 5.4 |
| CCN1C[C@@H]([C@H](O)[C@H](CC2CCCCC2)NC(=O)[C@H](Cc2c[nH]cn2)NC(=O)[C@H](Cc2ccc(OC)cc2)NC(=O)CC(C)(C)N)OC1=O | 17 |
| CC(C)C[C@H](O)[C@H](O)[C@H](CC1CCCCC1)NC(=O)[C@H](CN=[N+]=[N-])NC(=O)[C@@H](CC(=O)N1CCOCC1)Cc1ccccc1 | 11 |
| CC(C)C[C@H](O)[C@H](O)[C@H](CC1CCCCC1)NC(=O)[C@H](Cc1c[nH]cn1)NC(=O)[C@@H](CC(=O)N1CCOCC1)Cc1ccccc1 | 1.6 |
| CC(C)C[C@H](O)[C@H](O)[C@H](CC1CCCCC1)NC(=O)[C@H](Cn1ccnc1)NC(=O)[C@@H](CC(=O)N1CCOCC1)Cc1ccccc1 | 93 |
| COc1ccc(C[C@H](NC(=O)C2CCN(C)CC2)C(=O)N[C@@H](Cc2cscn2)C(=O)N[C@@H](CC2CCCCC2)[C@@H](O)[C@@H](O)CC(C)C)cc1 | 170 |
| COc1ccc(C[C@H](NC(=O)N2CCN(C)CC2)C(=O)N[C@@H](Cc2cscn2)C(=O)N[C@@H](CC2CCCCC2)[C@@H](O)[C@@H](O)CC(C)C)cc1 | 120 |

System: not listed separately
Experiment: Plasma level by the renin inhibition assay from samples taken at 10 minutes from systemic circulation by administering 10 mg/kg intraduodenally to the rat
Conditions: not given

| SMILES | concentration at 10 min [ng/mL] |
| --- | --- |
| CCN1C[C@@H]([C@H](O)[C@H](CC2CCCCC2)NC(=O)[C@H](Cc2cnc[nH]2)NC(=O)[C@@H](CC(=O)N2CCOCC2)Cc2ccccc2)OC1=O | 55 |
| COc1ccc(C[C@H](NC(=O)CC(C)(C)N)C(=O)N[C@@H](Cc2cscn2)C(=O)N[C@@H](CC2CCCCC2)[C@@H](O)[C@@H](O)CC(C)C)cc1 | 17 |
| CCN1C[C@@H]([C@H](O)[C@H](CC2CCCCC2)NC(=O)[C@H](Cc2cc[nH]n2)NC(=O)[C@@H](CC(=O)N2CCOCC2)Cc2ccccc2)OC1=O | 7 |
| CON(C)C[C@H](NC(=O)[C@@H](CC(=O)N1CCOCC1)Cc1ccccc1)C(=O)N[C@@H](CC1CCCCC1)[C@@H](O)[C@@H](O)CC(C)C | 340 |
| CC(C)C[C@H](O)[C@H](O)[C@H](CC1CCCCC1)NC(=O)[C@H](Cc1c[nH]cn1)NC(=O)[C@@H](CC(=O)N1CCN(C)CC1)Cc1ccccc1 | 63 |
| CCN1C[C@@H]([C@H](O)[C@H](CC2CCCCC2)NC(=O)[C@H](Cc2c[nH]cn2)NC(=O)[C@H](Cc2ccc(OC)cc2)NC(=O)CC(C)(C)N)OC1=O | 93 |
| COc1ccc(C[C@H](NC(=O)CC(C)(C)N)C(=O)N[C@@H](Cc2cnc[nH]2)C(=O)N[C@@H](CC2CCCCC2)[C@@H](O)[C@@H](O)CC(C)C)cc1 | 170 |
| CC(C)C[C@H](O)[C@H](O)[C@H](CC1CCCCC1)NC(=O)[C@H](Cc1c[nH]cn1)NC(=O)[C@@H](CC(=O)N1CCOCC1)Cc1ccccc1 | 13 |
| COc1ccc(C[C@H](NC(=O)C2CCN(C)CC2)C(=O)N[C@@H](Cc2cscn2)C(=O)N[C@@H](CC2CCCCC2)[C@@H](O)[C@@H](O)CC(C)C)cc1 | 160 |

System: not listed separately
Experiment: Partition coefficient (logD7.4)
Conditions: octanol/water, pH 7.4

| SMILES | logD |
| --- | --- |
| CCN1C[C@@H]([C@H](O)[C@H](CC2CCCCC2)NC(=O)[C@H](Cc2cc[nH]n2)NC(=O)[C@@H](CC(=O)N2CCOCC2)Cc2ccccc2)OC1=O | 2.49 |
| CON(C)C[C@H](NC(=O)[C@@H](CC(=O)N1CCOCC1)Cc1ccccc1)C(=O)N[C@@H](CC1CCCCC1)[C@@H](O)[C@@H](O)CC(C)C | > 4.6 |
| CC(C)C[C@H](O)[C@H](O)[C@H](CC1CCCCC1)NC(=O)[C@H](Cc1c[nH]cn1)NC(=O)[C@@H](CC(=O)N1CCN(C)CC1)Cc1ccccc1 | 1.66 |
| CC(C)C[C@H](O)[C@H](O)[C@H](CC1CCCCC1)NC(=O)[C@H](CN=[N+]=[N-])NC(=O)[C@@H](CC(=O)N1CCOCC1)Cc1ccccc1 | 4.1 |
| CC(C)C[C@H](O)[C@H](O)[C@H](CC1CCCCC1)NC(=O)[C@H](Cc1c[nH]cn1)NC(=O)[C@@H](CC(=O)N1CCOCC1)Cc1ccccc1 | 3.51 |
| CC(C)C[C@H](O)[C@H](O)[C@H](CC1CCCCC1)NC(=O)[C@H](Cn1ccnc1)NC(=O)[C@@H](CC(=O)N1CCOCC1)Cc1ccccc1 | 3.79 |
| COc1ccc(C[C@H](NC(=O)C2CCN(C)CC2)C(=O)N[C@@H](Cc2cscn2)C(=O)N[C@@H](CC2CCCCC2)[C@@H](O)[C@@H](O)CC(C)C)cc1 | 3.03 |

System: not listed separately
Experiment: Plasma level by the renin inhibition assay from samples taken at 30 minutes from portal circulation by administering 10 mg/kg intraduodenally to the rat
Conditions: not given

| SMILES | concentration at 0.5 h [ng/mL] |
| --- | --- |
| CCN1C[C@@H]([C@H](O)[C@H](CC2CCCCC2)NC(=O)[C@H](Cc2cnc[nH]2)NC(=O)[C@@H](CC(=O)N2CCOCC2)Cc2ccccc2)OC1=O | 390 |
| COc1ccc(C[C@H](NC(=O)CC(C)(C)N)C(=O)N[C@@H](Cc2cscn2)C(=O)N[C@@H](CC2CCCCC2)[C@@H](O)[C@@H](O)CC(C)C)cc1 | 53 |
| CCN1C[C@@H]([C@H](O)[C@H](CC2CCCCC2)NC(=O)[C@H](Cc2cc[nH]n2)NC(=O)[C@@H](CC(=O)N2CCOCC2)Cc2ccccc2)OC1=O | 58 |
| CON(C)C[C@H](NC(=O)[C@@H](CC(=O)N1CCOCC1)Cc1ccccc1)C(=O)N[C@@H](CC1CCCCC1)[C@@H](O)[C@@H](O)CC(C)C | 1400 |
| CC(C)C[C@H](O)[C@H](O)[C@H](CC1CCCCC1)NC(=O)[C@H](Cc1c[nH]cn1)NC(=O)[C@@H](CC(=O)N1CCN(C)CC1)Cc1ccccc1 | 30 |
| CCN1C[C@@H]([C@H](O)[C@H](CC2CCCCC2)NC(=O)[C@H](Cc2c[nH]cn2)NC(=O)[C@H](Cc2ccc(OC)cc2)NC(=O)CC(C)(C)N)OC1=O | 250 |
| COc1ccc(C[C@H](NC(=O)CC(C)(C)N)C(=O)N[C@@H](Cc2cnc[nH]2)C(=O)N[C@@H](CC2CCCCC2)[C@@H](O)[C@@H](O)CC(C)C)cc1 | 540 |
| CC(C)C[C@H](O)[C@H](O)[C@H](CC1CCCCC1)NC(=O)[C@H](Cc1c[nH]cn1)NC(=O)[C@@H](CC(=O)N1CCOCC1)Cc1ccccc1 | 170 |
| COc1ccc(C[C@H](NC(=O)C2CCN(C)CC2)C(=O)N[C@@H](Cc2cscn2)C(=O)N[C@@H](CC2CCCCC2)[C@@H](O)[C@@H](O)CC(C)C)cc1 | 770 |

System: not listed separately
Experiment: Plasma level by the renin inhibition assay from samples taken at 10 minutes from portal circulation by administering 10 mg/kg intraduodenally to the rat
Conditions: not given

| SMILES | concentration at 10 min [ng/mL] |
| --- | --- |
| CCN1C[C@@H]([C@H](O)[C@H](CC2CCCCC2)NC(=O)[C@H](Cc2cnc[nH]2)NC(=O)[C@@H](CC(=O)N2CCOCC2)Cc2ccccc2)OC1=O | 280 |
| COc1ccc(C[C@H](NC(=O)CC(C)(C)N)C(=O)N[C@@H](Cc2cscn2)C(=O)N[C@@H](CC2CCCCC2)[C@@H](O)[C@@H](O)CC(C)C)cc1 | 93 |
| CCN1C[C@@H]([C@H](O)[C@H](CC2CCCCC2)NC(=O)[C@H](Cc2cc[nH]n2)NC(=O)[C@@H](CC(=O)N2CCOCC2)Cc2ccccc2)OC1=O | 28 |
| CON(C)C[C@H](NC(=O)[C@@H](CC(=O)N1CCOCC1)Cc1ccccc1)C(=O)N[C@@H](CC1CCCCC1)[C@@H](O)[C@@H](O)CC(C)C | 3500 |
| CC(C)C[C@H](O)[C@H](O)[C@H](CC1CCCCC1)NC(=O)[C@H](Cc1c[nH]cn1)NC(=O)[C@@H](CC(=O)N1CCN(C)CC1)Cc1ccccc1 | 67 |
| CCN1C[C@@H]([C@H](O)[C@H](CC2CCCCC2)NC(=O)[C@H](Cc2c[nH]cn2)NC(=O)[C@H](Cc2ccc(OC)cc2)NC(=O)CC(C)(C)N)OC1=O | 140 |
| COc1ccc(C[C@H](NC(=O)CC(C)(C)N)C(=O)N[C@@H](Cc2cnc[nH]2)C(=O)N[C@@H](CC2CCCCC2)[C@@H](O)[C@@H](O)CC(C)C)cc1 | 1100 |
| CC(C)C[C@H](O)[C@H](O)[C@H](CC1CCCCC1)NC(=O)[C@H](Cc1c[nH]cn1)NC(=O)[C@@H](CC(=O)N1CCOCC1)Cc1ccccc1 | 190 |
| COc1ccc(C[C@H](NC(=O)C2CCN(C)CC2)C(=O)N[C@@H](Cc2cscn2)C(=O)N[C@@H](CC2CCCCC2)[C@@H](O)[C@@H](O)CC(C)C)cc1 | 1200 |

System: not listed separately
Experiment: Plasma level by the renin inhibition assay from samples taken at 30 minutes from systemic circulation by administering 10 mg/kg intraduodenally to the rat
Conditions: not given

| SMILES | concentration at 0.5 h [ng/mL] |
| --- | --- |
| CCN1C[C@@H]([C@H](O)[C@H](CC2CCCCC2)NC(=O)[C@H](Cc2cnc[nH]2)NC(=O)[C@@H](CC(=O)N2CCOCC2)Cc2ccccc2)OC1=O | 34 |
| COc1ccc(C[C@H](NC(=O)CC(C)(C)N)C(=O)N[C@@H](Cc2cscn2)C(=O)N[C@@H](CC2CCCCC2)[C@@H](O)[C@@H](O)CC(C)C)cc1 | 13 |
| CCN1C[C@@H]([C@H](O)[C@H](CC2CCCCC2)NC(=O)[C@H](Cc2cc[nH]n2)NC(=O)[C@@H](CC(=O)N2CCOCC2)Cc2ccccc2)OC1=O | 7 |
| CON(C)C[C@H](NC(=O)[C@@H](CC(=O)N1CCOCC1)Cc1ccccc1)C(=O)N[C@@H](CC1CCCCC1)[C@@H](O)[C@@H](O)CC(C)C | 170 |
| CC(C)C[C@H](O)[C@H](O)[C@H](CC1CCCCC1)NC(=O)[C@H](Cc1c[nH]cn1)NC(=O)[C@@H](CC(=O)N1CCN(C)CC1)Cc1ccccc1 | 40 |
| CCN1C[C@@H]([C@H](O)[C@H](CC2CCCCC2)NC(=O)[C@H](Cc2c[nH]cn2)NC(=O)[C@H](Cc2ccc(OC)cc2)NC(=O)CC(C)(C)N)OC1=O | 110 |
| COc1ccc(C[C@H](NC(=O)CC(C)(C)N)C(=O)N[C@@H](Cc2cnc[nH]2)C(=O)N[C@@H](CC2CCCCC2)[C@@H](O)[C@@H](O)CC(C)C)cc1 | 82 |
| CC(C)C[C@H](O)[C@H](O)[C@H](CC1CCCCC1)NC(=O)[C@H](Cc1c[nH]cn1)NC(=O)[C@@H](CC(=O)N1CCOCC1)Cc1ccccc1 | 11 |
| COc1ccc(C[C@H](NC(=O)C2CCN(C)CC2)C(=O)N[C@@H](Cc2cscn2)C(=O)N[C@@H](CC2CCCCC2)[C@@H](O)[C@@H](O)CC(C)C)cc1 | 90 |
